The source made the active and inactive calls. No cut-off for these calls is given here.
Columns and labels:
[1] = tested on: Mus musculus; experiment: In vivo inhibition of LDH in human A673 cells xenografted athymic nude CrTac:NCr-Foxn1nu mouse assessed as reduction in tumor LDH activity at 50 mg/kg, iv after 1 hr by NADH-based UV-VIS spectrometric method relative to control; type: functional, organism-based
Summary of the method: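 Female athymic nude mice carried SQ A673 flank xenografts (2 million cells) and received a single IV dose of 50 mg/kg in PBS-based vehicle. Four mice per time point were sacrificed at 1, 3, 6 and 24 h. Frozen tumor (10–50 mg) was pulverized and lysed in PBS pH 7.4 with 0.1% Triton X-100 on ice for 1 h. Cleared lysate (10–20 μg) was assayed with 10 mM pyruvate and 0.3 mM final NADH, reading NADH oxidation at 340 nm at 37 °C.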

[2] = Oral bioavailability in CD-1 mouse at 40 mg/kg and measured up to 24 hrs by LC/MS-MS analysis; type: ADME, organism-based; conditions: in vivo
Summary of the method: (§1)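 Male CD1 mice, 6–8 weeks, about 20–30 g, three per cohort. Dosed PO at 40 or 50 mg/kg, or IV at 10 mg/kg for reference, in PBS with […] (pH 7–8). Dorsal metatarsal blood was taken into heparin at 15 min to 24 h (PO) or 5 min to 24 h (IV). Plasma was frozen and quantified by LC–MS/MS.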

[3] = AUC last in CD-1 mouse at 40 mg/kg, po and measured up to 24 hrs by LC/MS-MS analysis; type: ADME, organism-based; set-up: route oral, dose 40 mg/kg, time <=24; conditions: in vivo; summary of the method: as §1
[4] = Cmax in CD-1 mouse at 40 mg/kg, po and measured up to 24 hrs by LC/MS-MS analysis; type: ADME, organism-based; set-up: route oral, dose 40 mg/kg, time <=24; conditions: in vivo; summary of the method: as §1
[5] = Terminal half life in CD-1 mouse at 40 mg/kg, po and measured up to 24 hrs by LC/MS-MS analysis; type: ADME, organism-based; conditions: in vivo; summary of the method: as §1
[6] = Terminal half life in CD-1 mouse at 10 mg/kg, iv and measured up to 24 hrs by LC/MS-MS analysis; type: ADME, organism-based; conditions: in vivo
Summary of the method: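 Male CD1 mice, about 6–8 weeks old and 20–30 g, received 10 mg/kg IV in 0.1 M NaOH in PBS adjusted to pH 7–8.5, made fresh on the day of dosing. Three mice per cohort. Blood was taken from the dorsal metatarsal vein at 5, 15, 30 min and 1, 2, 4, 8, 12, 24 h into heparin tubes. Plasma was spun at 4 °C, stored at –75 °C and analysed by LC–MS/MS. For IV dosing Cmax = C0.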

[7] = Genotoxicity in Salmonella typhimurium by Ames test; type: toxicity; conditions: salmonella enterica subsp. enterica serovar typhimurium
[8] = tested on: Cytochrome P450; experiment: Induction of CYP450 (unknown origin) at 10 uM; type: ADME, protein assay; conditions: human
[9] = Half life in mouse plasma; type: ADME, cell-free
Summary of the method: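 Stability in mouse plasma was followed at five time points, with T1/2 derived from parent remaining.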

[10] = molecular target: T1, CYP2C8 (Homo sapiens, UniProt P10632); experiment: Inhibition of CYP2C8 (unknown origin) at 10 uM relative to control; type: ADME
T1 sequence (P10632 whole entry): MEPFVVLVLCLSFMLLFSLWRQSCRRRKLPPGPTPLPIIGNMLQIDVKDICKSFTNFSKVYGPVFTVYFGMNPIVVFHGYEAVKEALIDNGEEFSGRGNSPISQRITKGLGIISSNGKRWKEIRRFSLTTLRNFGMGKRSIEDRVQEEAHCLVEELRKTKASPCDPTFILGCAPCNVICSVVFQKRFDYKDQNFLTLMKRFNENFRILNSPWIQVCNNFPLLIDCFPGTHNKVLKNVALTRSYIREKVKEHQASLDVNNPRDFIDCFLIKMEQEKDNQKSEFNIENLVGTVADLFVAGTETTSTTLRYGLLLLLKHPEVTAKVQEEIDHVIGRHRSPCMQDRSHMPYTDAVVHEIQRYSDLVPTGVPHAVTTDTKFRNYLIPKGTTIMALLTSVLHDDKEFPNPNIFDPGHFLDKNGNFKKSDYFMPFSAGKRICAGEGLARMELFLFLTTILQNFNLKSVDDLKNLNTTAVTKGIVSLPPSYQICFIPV

[11] = molecular target: T2, CYP2B6 (Homo sapiens, UniProt P20813); experiment: Inhibition of CYP2B6 (unknown origin) at 10 uM relative to control; type: ADME
T2 sequence (P20813 whole entry): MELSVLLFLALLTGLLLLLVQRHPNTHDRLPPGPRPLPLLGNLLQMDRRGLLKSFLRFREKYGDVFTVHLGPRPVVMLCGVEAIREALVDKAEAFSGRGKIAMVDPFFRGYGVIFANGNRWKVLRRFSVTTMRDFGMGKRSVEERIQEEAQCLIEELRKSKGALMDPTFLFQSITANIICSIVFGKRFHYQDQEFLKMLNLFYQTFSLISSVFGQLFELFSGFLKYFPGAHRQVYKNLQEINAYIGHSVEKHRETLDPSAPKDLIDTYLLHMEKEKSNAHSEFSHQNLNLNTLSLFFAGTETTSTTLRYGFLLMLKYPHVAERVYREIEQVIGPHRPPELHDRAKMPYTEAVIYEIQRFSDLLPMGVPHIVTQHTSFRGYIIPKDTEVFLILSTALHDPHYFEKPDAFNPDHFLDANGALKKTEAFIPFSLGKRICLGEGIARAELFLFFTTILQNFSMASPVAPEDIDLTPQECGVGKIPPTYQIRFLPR

[12] = molecular target: CYP2C9 (Homo sapiens, UniProt P11712); experiment: Inhibition of CYP2C9 (unknown origin) at 10 uM relative to control; type: ADME
Sequence of CYP2C9 (P11712 whole entry): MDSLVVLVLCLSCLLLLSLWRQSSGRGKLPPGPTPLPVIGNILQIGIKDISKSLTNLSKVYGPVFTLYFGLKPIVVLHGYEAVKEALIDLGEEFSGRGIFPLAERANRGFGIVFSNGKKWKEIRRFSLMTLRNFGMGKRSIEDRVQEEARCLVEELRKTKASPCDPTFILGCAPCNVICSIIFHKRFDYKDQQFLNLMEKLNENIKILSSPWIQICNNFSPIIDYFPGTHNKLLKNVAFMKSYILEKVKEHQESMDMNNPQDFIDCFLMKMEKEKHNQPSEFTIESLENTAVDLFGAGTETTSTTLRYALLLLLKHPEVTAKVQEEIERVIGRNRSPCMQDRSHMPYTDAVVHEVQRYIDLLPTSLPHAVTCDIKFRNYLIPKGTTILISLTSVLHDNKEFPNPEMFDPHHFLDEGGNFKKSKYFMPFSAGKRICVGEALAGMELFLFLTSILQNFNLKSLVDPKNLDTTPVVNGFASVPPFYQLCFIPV

[13] = Oral bioavailability in CD-1 mouse at 50 mg/kg and measured up to 24 hrs by LC/MS-MS analysis; type: ADME, organism-based; conditions: in vivo
Summary of the method: (§2)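 Male CD1 mice, about 6–8 weeks old and 20–30 g, were dosed PO at 40 or 50 mg/kg in 0.1 M NaOH in PBS, pH 7–8.5, prepared the same day. Three mice per cohort. Dorsal metatarsal vein blood was collected into heparin at 15, 30 min and 1, 2, 4, 8, 12, 24 h. Plasma was spun at 4 °C, frozen at –75 °C and quantified by LC–MS/MS.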

[14] = AUClast in CD-1 mouse at 50 mg/kg, po and measured up to 24 hrs by LC/MS-MS analysis; type: ADME, organism-based; set-up: route oral, dose 50 mg/kg, time <=24; conditions: in vivo; summary of the method: as §2
[15] = Cmax in CD-1 mouse at 50 mg/kg, po and measured up to 24 hrs by LC/MS-MS analysis; type: ADME, organism-based; set-up: route oral, dose 50 mg/kg, time <=24; conditions: in vivo; summary of the method: as §2
[16] = molecular target: T3, Cytochrome P450 2C8 (Homo sapiens, UniProt P10632); experiment: Inhibition of CYP2C8 (unknown origin) assessed as inhibitory concentration; type: ADME
T3 sequence (P10632 whole entry): T1 sequence (P10632 whole entry)

[17] = molecular target: T4, Cytochrome P450 2B6 (Homo sapiens, UniProt P20813); experiment: Inhibition of CYP2B6 (unknown origin) assessed as inhibitory concentration; type: ADME
T4 sequence (P20813 whole entry): T2 sequence (P20813 whole entry)

| SMILES | inhibition [1] | F [2] [%] | AUClast [3] [ng·h/mL] | Cmax [4] [ng/mL] | beta t1/2 [5] [h] | beta t1/2 [6] [h] | Activity [7] | Activity [8] | t1/2 [9] [h] | inhibition at 10 µM [10] [%] | inhibition at 10 µM [11] [%] | inhibition at 10 µM [12] [%] | F [13] [%] | AUClast [14] [ng·h/mL] | Cmax [15] [ng/mL] | INH [16] [µM] | INH [17] [µM] |
| --- | --- | --- | --- | --- | --- | --- | --- | --- | --- | --- | --- | --- | --- | --- | --- | --- | --- |
| Cc1ccc(C#Cc2cc(-c3nn(-c4nc(C(=O)O)cs4)c(CC4CC4)c3Cc3ccc(S(N)(=O)=O)c(F)c3)ccc2F)s1 | Active | 73.8 | 31390 | 5260 | 2.78 | 5.2 | Non-Toxic | Not Active | > 4 | 80 | 46 | 45 | – | – | – | – | – |
| Cc1ccc(C#Cc2cccc(-c3nn(-c4nc(C(=O)O)cs4)c(CC4CC4)c3Cc3ccc(S(N)(=O)=O)c(F)c3)c2)s1 | Active | – | – | – | – | 5.3 | Non-Toxic | Not Active | > 4 | – | – | – | 64 | 53540 | 8830 | 7.5 | 14 |
